From ChEMBL document CHEMBL4052600 (J Med Chem, 2017) come the findings set out here.

Each structure is given as a SMILES string.

The target of experiment [1] is Phosphatidylinositol 4,5-bisphosphate 3-kinase catalytic subunit alpha isoform (Homo sapiens, UniProt P42336). Put plainly: Inhibition of PI3Kalpha (unknown origin) using PIP2 as substrate preincubated for 15 mins followed by substrate addition measured after 60 mins in presence of ATP by HTRF method. In short, it runs like this: (§1)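 For PI3Kδ, substrate concentration limits measurable potency to about pIC50 9.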
For orientation: In TR-FRET formats the signal depends on donor and acceptor labels being close together.

For experiment [2], the target named is Phosphatidylinositol 4,5-bisphosphate 3-kinase catalytic subunit beta isoform (Homo sapiens, UniProt P42338). As to the kind of experiment: Inhibition of PI3Kbeta (unknown origin) using PIP2 as substrate preincubated for 15 mins followed by substrate addition measured after 60 mins in presence of ATP by HTRF method.
In experiment [3] the target is Phosphatidylinositol 4,5-bisphosphate 3-kinase catalytic subunit gamma isoform (Homo sapiens, UniProt P48736). Put plainly: Inhibition of PI3Kgamma (unknown origin) using PIP2 as substrate preincubated for 15 mins followed by substrate addition measured after 60 mins in presence of ATP by HTRF method.
Experiment [4] addresses T1, Phosphatidylinositol 4,5-bisphosphate 3-kinase catalytic subunit delta isoform (Homo sapiens, UniProt O00329).
T1 sequence (O00329 whole entry): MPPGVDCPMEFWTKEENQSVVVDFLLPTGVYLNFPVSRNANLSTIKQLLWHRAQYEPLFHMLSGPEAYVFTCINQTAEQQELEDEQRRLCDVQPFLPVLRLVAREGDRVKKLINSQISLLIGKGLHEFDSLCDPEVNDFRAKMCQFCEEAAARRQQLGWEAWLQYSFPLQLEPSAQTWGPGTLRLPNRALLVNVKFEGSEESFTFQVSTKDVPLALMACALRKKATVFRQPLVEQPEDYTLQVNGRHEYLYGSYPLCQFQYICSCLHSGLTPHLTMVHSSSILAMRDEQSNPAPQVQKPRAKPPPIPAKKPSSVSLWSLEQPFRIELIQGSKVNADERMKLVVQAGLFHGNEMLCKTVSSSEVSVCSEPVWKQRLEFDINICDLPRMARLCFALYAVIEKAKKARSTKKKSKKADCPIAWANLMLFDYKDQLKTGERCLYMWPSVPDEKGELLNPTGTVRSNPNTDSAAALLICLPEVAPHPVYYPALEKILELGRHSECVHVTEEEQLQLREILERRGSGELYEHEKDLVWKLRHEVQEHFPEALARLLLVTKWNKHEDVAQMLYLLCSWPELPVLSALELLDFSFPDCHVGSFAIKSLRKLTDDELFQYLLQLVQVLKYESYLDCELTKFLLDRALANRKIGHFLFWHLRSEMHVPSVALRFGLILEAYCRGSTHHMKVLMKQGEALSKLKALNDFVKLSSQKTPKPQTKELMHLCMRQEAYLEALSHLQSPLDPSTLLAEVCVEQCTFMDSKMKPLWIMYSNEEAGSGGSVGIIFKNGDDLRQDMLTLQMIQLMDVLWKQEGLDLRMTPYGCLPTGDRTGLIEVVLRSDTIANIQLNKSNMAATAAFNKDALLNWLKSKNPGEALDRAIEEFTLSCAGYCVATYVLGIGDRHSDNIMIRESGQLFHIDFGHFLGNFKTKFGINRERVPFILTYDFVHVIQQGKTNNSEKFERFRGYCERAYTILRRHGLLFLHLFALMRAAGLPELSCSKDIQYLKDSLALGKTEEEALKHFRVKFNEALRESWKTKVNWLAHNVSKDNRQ
Put plainly: Inhibition of PI3Kdelta (unknown origin) using PIP2 as substrate preincubated for 15 mins followed by substrate addition measured after 60 mins in presence of ATP by HTRF method. In short, it runs like this:
as §1

In experiment [5] the target is C-C chemokine receptor type 5 (Homo sapiens, UniProt P51681). Put plainly: Antagonist activity at human CCR5 expressed in HEK 293 Glosensor cells assessed as reduction in RANTES-induced intracellular calcium levels preincubated for 30 mins followed by RANTES addition measured at 2 secs time interval for 5 mins by Fluo-4-AM dye based fluorescence assay. The class given is functional, cell-based. Background: Calcium flux is commonly read through the fluorescence of an indicator in the cells.
Chain of C-C chemokine receptor type 5 (P51681 whole entry): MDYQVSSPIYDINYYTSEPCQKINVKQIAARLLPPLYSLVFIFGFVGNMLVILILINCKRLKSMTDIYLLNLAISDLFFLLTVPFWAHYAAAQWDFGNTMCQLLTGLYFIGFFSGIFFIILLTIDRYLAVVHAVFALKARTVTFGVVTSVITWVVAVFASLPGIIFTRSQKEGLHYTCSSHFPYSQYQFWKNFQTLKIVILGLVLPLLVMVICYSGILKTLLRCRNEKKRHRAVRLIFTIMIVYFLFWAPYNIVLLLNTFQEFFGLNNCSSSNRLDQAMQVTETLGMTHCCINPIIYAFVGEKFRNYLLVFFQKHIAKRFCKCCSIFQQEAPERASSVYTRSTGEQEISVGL

Chain of Phosphatidylinositol 4,5-bisphosphate 3-kinase catalytic subunit beta isoform (P42338 whole entry, canonical isoform): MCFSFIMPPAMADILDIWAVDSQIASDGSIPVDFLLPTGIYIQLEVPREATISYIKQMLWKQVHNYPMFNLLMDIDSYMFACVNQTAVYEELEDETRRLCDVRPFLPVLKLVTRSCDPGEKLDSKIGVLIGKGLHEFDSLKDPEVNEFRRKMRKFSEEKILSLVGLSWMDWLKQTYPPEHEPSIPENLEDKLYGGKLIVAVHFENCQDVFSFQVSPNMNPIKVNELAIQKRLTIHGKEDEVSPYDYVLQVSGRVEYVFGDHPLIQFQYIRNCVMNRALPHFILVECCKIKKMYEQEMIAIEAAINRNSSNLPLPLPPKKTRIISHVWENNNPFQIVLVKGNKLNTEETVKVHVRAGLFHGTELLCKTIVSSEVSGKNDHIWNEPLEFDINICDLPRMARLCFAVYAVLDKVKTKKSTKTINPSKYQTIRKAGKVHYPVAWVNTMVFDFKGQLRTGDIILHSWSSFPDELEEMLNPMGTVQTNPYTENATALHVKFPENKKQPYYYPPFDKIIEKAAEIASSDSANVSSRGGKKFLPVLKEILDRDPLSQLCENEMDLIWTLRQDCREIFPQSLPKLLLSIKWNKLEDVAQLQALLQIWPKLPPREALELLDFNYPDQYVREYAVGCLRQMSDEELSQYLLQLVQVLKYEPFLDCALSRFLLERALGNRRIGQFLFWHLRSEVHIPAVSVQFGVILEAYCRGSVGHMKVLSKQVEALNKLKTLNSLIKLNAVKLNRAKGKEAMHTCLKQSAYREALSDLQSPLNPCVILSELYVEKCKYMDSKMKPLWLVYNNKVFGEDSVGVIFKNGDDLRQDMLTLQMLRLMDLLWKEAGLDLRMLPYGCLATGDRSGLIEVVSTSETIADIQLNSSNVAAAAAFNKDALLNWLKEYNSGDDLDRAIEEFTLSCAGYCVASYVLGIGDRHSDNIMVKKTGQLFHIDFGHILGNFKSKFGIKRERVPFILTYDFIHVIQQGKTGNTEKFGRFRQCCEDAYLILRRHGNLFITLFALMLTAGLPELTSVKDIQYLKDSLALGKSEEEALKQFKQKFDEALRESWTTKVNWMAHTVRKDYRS
Chain of Phosphatidylinositol 4,5-bisphosphate 3-kinase catalytic subunit gamma isoform (P48736 whole entry, canonical isoform): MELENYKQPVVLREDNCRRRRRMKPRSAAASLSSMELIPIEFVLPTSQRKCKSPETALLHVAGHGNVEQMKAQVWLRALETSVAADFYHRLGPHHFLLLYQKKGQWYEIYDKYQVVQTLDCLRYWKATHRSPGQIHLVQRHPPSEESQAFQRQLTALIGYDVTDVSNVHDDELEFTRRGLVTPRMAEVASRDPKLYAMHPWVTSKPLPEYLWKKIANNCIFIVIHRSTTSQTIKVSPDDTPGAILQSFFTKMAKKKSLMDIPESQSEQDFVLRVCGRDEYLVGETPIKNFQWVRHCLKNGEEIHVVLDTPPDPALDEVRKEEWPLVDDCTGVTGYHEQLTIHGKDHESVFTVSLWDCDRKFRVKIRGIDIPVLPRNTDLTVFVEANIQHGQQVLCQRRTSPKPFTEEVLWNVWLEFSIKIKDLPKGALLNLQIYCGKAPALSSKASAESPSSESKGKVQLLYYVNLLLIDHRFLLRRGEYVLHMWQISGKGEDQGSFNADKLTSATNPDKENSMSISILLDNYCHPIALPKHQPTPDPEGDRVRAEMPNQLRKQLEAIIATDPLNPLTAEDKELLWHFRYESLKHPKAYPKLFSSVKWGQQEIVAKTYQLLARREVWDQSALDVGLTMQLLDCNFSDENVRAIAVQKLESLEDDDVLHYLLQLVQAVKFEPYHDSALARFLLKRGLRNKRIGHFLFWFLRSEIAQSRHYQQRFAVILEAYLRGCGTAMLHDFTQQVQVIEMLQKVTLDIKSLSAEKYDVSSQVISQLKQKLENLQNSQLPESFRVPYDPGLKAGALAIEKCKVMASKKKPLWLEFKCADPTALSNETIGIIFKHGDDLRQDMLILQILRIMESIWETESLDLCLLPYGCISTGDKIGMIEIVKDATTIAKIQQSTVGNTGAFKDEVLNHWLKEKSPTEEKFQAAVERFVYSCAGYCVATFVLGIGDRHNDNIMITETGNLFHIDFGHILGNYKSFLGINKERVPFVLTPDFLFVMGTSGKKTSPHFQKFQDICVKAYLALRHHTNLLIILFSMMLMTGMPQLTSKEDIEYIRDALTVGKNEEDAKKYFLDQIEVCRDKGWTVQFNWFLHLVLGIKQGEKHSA
Chain of Phosphatidylinositol 4,5-bisphosphate 3-kinase catalytic subunit alpha isoform (P42336 whole entry, canonical isoform): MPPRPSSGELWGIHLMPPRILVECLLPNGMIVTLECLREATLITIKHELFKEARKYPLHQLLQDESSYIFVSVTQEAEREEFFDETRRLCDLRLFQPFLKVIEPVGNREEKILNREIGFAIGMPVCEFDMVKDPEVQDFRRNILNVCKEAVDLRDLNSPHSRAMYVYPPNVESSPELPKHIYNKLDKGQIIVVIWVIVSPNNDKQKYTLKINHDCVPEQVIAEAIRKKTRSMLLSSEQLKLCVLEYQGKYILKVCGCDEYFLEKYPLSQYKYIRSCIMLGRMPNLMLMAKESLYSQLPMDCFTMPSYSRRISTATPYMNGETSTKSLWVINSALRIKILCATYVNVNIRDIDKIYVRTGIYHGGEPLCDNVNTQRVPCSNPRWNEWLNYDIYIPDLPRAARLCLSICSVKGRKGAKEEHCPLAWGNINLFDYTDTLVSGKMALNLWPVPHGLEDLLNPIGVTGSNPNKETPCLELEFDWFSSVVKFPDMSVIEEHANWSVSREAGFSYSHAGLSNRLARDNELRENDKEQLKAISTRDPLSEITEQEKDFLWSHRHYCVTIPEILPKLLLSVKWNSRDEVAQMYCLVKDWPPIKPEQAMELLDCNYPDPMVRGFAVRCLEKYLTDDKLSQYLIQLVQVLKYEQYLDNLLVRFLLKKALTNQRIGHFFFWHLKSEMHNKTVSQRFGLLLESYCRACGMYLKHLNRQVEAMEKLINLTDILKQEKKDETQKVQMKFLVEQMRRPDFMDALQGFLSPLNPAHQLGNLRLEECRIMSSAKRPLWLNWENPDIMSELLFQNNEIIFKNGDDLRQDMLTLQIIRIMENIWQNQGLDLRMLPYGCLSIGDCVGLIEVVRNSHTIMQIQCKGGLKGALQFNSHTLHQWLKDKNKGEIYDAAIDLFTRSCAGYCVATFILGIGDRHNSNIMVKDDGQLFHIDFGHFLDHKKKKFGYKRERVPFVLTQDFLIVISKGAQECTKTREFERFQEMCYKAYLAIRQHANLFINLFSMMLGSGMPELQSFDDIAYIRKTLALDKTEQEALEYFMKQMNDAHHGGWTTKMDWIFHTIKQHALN

Turning to `Cc1nncn1C1CCN(Cc2cc3nc(-c4cccc(O)c4)nc(N4CCOCC4)c3s2)CC1`, the 50% inhibitory concentration (IC50) is 0.1 µM in experiment [1], 0.158 µM in experiment [2], 0.2 µM in experiment [3] and 0.00398 µM in experiment [4].
On to `Oc1cccc(-c2nc(N3CCOCC3)c3sc(CN4CCC(n5cnnc5C(F)(F)F)CC4)cc3n2)c1`, for which the 50% inhibitory concentration (IC50) was 0.0631 µM in experiment [1], 0.1 µM in experiment [2], 0.158 µM in experiment [3] and 0.00251 µM in experiment [4].
In the case of `FC(F)(F)c1nncn1C1CCN(Cc2cc3nc(-c4cccc5[nH]ncc45)nc(N4CCOCC4)c3s2)CC1`, the half-maximal inhibitory concentration (IC50) in experiment [1] was 0.316 µM; in experiment [2], 1.26 µM; in experiment [3] it was 0.794 µM; in experiment [4], 0.02 µM.
Consider `Cc1nncn1C1CCN(Cc2cc3nc(-c4cccc5[nH]ncc45)nc(N4CCOCC4)c3s2)CC1`, for which the 50% inhibitory concentration (IC50) in experiment [1] is 0.316 µM; in experiment [2] it was 1 µM; in experiment [3] it was 1 µM; in experiment [4], 0.01 µM.
Take `FC(F)(F)c1nncn1C1CCN(Cc2cc3nc(-c4cccc5[nH]ccc45)nc(N4CCOCC4)c3s2)CC1`: the IC50 was 3.98 µM in experiment [1], 0.794 µM in experiment [2], 3.16 µM in experiment [3] and 0.02 µM in experiment [4].
In the case of `Cc1nncn1C1CCN(Cc2cc3nc(-c4cccc5[nH]ccc45)nc(N4CCOCC4)c3s2)CC1`, the figures for the concentration for half-maximal inhibition (IC50) in experiment [1], in experiment [2] and in experiment [4] were 2 µM, 0.398 µM and 0.00398 µM, respectively.
Take `Cc1nnc2n1[C@H]1CCN(CC[C@H](NC(=O)C3CCC(F)(F)CC3)c3ccccc3)C[C@H]1CC2` (racemic): in experiment [5], the Kd is 0.316 µM.
Consider `Cc1nnc2n1[C@H]1CCN(Cc3cc4nc(-c5cccc6[nH]ccc56)nc(N5CCOCC5)c4s3)C[C@@H]1CC2` (relative stereo), for which the IC50 in experiment [1] is 2 µM; in experiment [2], 0.316 µM; in experiment [3], 0.794 µM; in experiment [4] it was 0.001 µM.
The matching figures for `FC(F)(F)c1nnc2n1[C@H]1CCN(Cc3cc4nc(-c5cccc6[nH]ccc56)nc(N5CCOCC5)c4s3)C[C@H]1CC2` (relative stereo): 1.58 µM, 0.1 µM, 0.631 µM and 0.000794 µM.
The like results for `Cc1nnc2n1[C@H]1CCN(Cc3cc4nc(-c5cccc6[nH]ncc56)nc(N5CCOCC5)c4s3)C[C@@H]1CC2` (relative stereo) were, in that order, 0.158 µM, 0.501 µM, 0.316 µM and 0.00398 µM.
`Oc1cccc(-c2nc(N3CCOCC3)c3sc(CN4CC[C@H]5[C@@H](CCc6nnc(C(F)(F)F)n65)C4)cc3n2)c1` (relative stereo): the half-maximal inhibitory concentration (IC50) in experiment [1] was 0.0316 µM; in experiment [2], 0.0501 µM; in experiment [3] it was 0.2 µM; in experiment [4], 0.001 µM.
In the case of `FC(F)(F)c1nnc2n1[C@H]1CCN(Cc3cc4nc(-c5cccc6[nH]ncc56)nc(N5CCOCC5)c4s3)C[C@H]1CC2` (relative stereo), the half-maximal inhibitory concentration (IC50) in experiment [1] was 0.316 µM; in experiment [2] it was 0.398 µM; in experiment [3], 0.794 µM; in experiment [4], 0.00251 µM.
For the molecule `Cc1nnc2n1[C@H]1CCN(Cc3cc4nc(-c5cccc6[nH]ccc56)nc(N5CCOCC5)c4s3)C[C@H]1CC2` (relative stereo), the IC50 in experiment [1] was 3.16 µM; in experiment [2] it was 0.316 µM; in experiment [3], 1.58 µM; in experiment [4], 0.000794 µM.
Turning to `Cc1nnc2n1[C@@H]1CCN(CC[C@H](NC(=O)C3CCC(F)(F)CC3)c3ccccc3)C[C@@H]1CC2` (relative stereo), in experiment [5], the dissociation constant (Kd) is 0.01 µM.
In the case of `FC(F)(F)c1nnc2n1[C@H]1CCN(Cc3cc4nc(-c5cccc6[nH]ncc56)nc(N5CCOCC5)c4s3)C[C@@H]1CC2` (relative stereo), the IC50 in experiment [1] is 0.158 µM; in experiment [2] it was 0.631 µM; in experiment [3], 1 µM; in experiment [4], 0.00794 µM.
Regarding `Cc1nnc2n1[C@H]1CCN(Cc3cc4nc(-c5cccc(O)c5)nc(N5CCOCC5)c4s3)C[C@@H]1CC2` (relative stereo), the IC50 is 0.1 µM in experiment [1], 0.126 µM in experiment [2], 0.501 µM in experiment [3] and 0.000794 µM in experiment [4].
The matching figures for `Oc1cccc(-c2nc(N3CCOCC3)c3sc(CN4CC[C@H]5[C@H](CCc6nnc(C(F)(F)F)n65)C4)cc3n2)c1` (relative stereo): 0.0631 µM, 0.0501 µM, 0.158 µM and 0.000631 µM.
The matching figures for `FC(F)(F)c1nnc2n1[C@H]1CCN(Cc3cc4nc(-c5cccc6[nH]ccc56)nc(N5CCOCC5)c4s3)C[C@@H]1CC2` (relative stereo): 0.501 µM, 0.158 µM, 0.398 µM and 0.00158 µM.
`Cc1nnc2n1[C@H]1CCN(Cc3cc4nc(-c5cccc6[nH]ncc56)nc(N5CCOCC5)c4s3)C[C@H]1CC2` (relative stereo): the IC50 is 1.58 µM in experiment [1], 1.26 µM in experiment [2], 1.26 µM in experiment [3] and 0.00316 µM in experiment [4].

What is called IC50 is the concentration that gives 50% inhibition. The term Kd denotes the constant that tells how readily two partners part at equilibrium.
